# Measurements pooled from the literature.
# Compare with care: the assays were run in different laboratories. pIC50: −log10 of the molar value.
SMILES,target or system,assay,system,conditions,measurement,result
Cc1ncc2n1-c1ccc(Cl)cc1C(c1ccccc1F)=NC2,,metabolic stability,"human, hepatocytes","1 µM, 4 h",compound remaining,26%
COc1cc([C@@H]2c3cc4c(cc3[C@H](O)[C@H]3COC(=O)[C@H]23)OCO4)cc(OC)c1OC,L6,"cell growth or viability, resazurin",,72 h,pIC50,6.77
Cc1nccn1CCCCOc1cc2oc(=O)ccc2cc1O,HepG2.2.15,"cell growth or viability, MTT",,9 days,CC50,> 648 µM
N=c1c2c(-c3ccccc3)c(-c3ccccc3)n(Cc3ccccc3)c2ncn1[C@H]1CC[C@H](O)CC1,,metabolic stability,"human, hepatocytes","1 µM, 4 h",compound remaining,86%
CCOC(=O)c1ncn2c1[C@H](C)N=C(c1ccccc1F)c1cc(C3CC3)ccc1-2,,metabolic stability,"human, liver microsomes",20 min,compound remaining,< 5%
COc1cc([C@@H]2c3cc4c(cc3[C@H](O)[C@H]3COC(=O)[C@H]23)OCO4)cc(OC)c1OC,L6,"cell growth or viability, resazurin",,70 h,pIC50,7.30
O=c1ccc2cc(O)c(OCCCCCn3ccnc3)cc2o1,HepG2.2.15,"cell growth or viability, MTT",,9 days,CC50,140 µM
C#Cc1ccc2c(c1)C(c1ccccc1F)=N[C@@H](C)c1c(C(=O)OCC(F)(F)F)ncn1-2,,metabolic stability,"human, liver microsomes",10 min,compound remaining,< 5%
Cc1nc(C(=O)N2CCC[C@H]2C(=O)N[C@@H](CCC2CCCCC2)C(=O)N[C@@H](CC(C)C)C(=O)NC(C)(C)C(=O)N[C@@H](CC(C)C)C(=O)N(C)[C@@H](CC(C)C)C(=O)NC(C)(C)C(=O)NC(C)(C)C(=O)NCCC(=O)NC2(CN(C)C)CCC2)co1,L6,"cell growth or viability, resazurin",,68 h,pIC50,< 5.07
Cc1ncc2n1-c1ccc(Cl)cc1C(c1ccccc1F)=NC2,,metabolic stability,"human, liver microsomes","1 µM, 30 min",compound remaining,< 7%
